The text below walks through data of PMC4477344 (Diabetes, 2015).

One series deals with Dpp4. Particulars: cited from earlier work.
Series [1] deals with diet-induced obese (DIO) mice. The series is described as follows: GLP-1. The class given is in vivo, C57BL/6J male mice. Particulars: continuous infusion for up to 16 weeks. A digest of the protocol: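 Mice were started on high-fat diet at 6–10 weeks of age and fed it for 7–22 weeks. At 13–28 weeks of age they were randomized by body weight and given osmotic minipumps delivering vehicle (0.154 mol/L NaCl/0.2% human serum albumin) or test compound at 50–70 nmol/kg/day for […]. Body weight was recorded weekly and food intake twice weekly. Fat and lean mass were measured by DXA at week 15. n = 6 per group.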

Where no end group is shown, it is not given here.

With GLP-1(7-36)amide, the “time of cleavage in vivo by Dpp4 to GLP-1(9-36)amide” value in the series with Dpp4 was 1 to 2 min. For LVKGR-NH2 [GLP-1(32-36)amide], the adverse effects result in series [1] is recorded as “No adverse effects”.
